Measured values reported in ChEMBL document CHEMBL3244396, “Synthesis and antileukemic activity of 5-substituted 2,3-dihydro-6,7-bis(hydroxymethyl)-1H-pyrrolizine diesters” (J Med Chem, 1977).

How the values were obtained:
Mus musculus [1] = assay: Toxicity in female BDF1 mouse allografted with mouse L1210 cells assessed as animal survival at 50 mg/kg, ip administered daily for 9 days as Klucel suspension starting 24 hrs after tumor inoculation measured on fifth day; type: organism-based; design: dose 50 mg/kg, route intraperitoneal; conditions: in vivo
Outline: (§1)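 L1210 leukemia passaged as ascitic fluid and inoculated ip. Test agent given ip as a Klucel (hydroxypropylcellulose) suspension, nine daily doses starting 24 h after tumor inoculation. Acute toxicity read as toxicity-day survivors per group (out of 6), recorded on day 5. Animal weight difference T − C was also recorded. Follows NCI screening protocols.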

Mus musculus [2] = assay: Toxicity in female BDF1 mouse allografted with mouse L1210 cells assessed as animal survival at 25 mg/kg, ip administered daily for 9 days as Klucel suspension starting 24 hrs after tumor inoculation measured on fifth day; type: organism-based; design: dose 25 mg/kg, route intraperitoneal; conditions: in vivo; outline: as §1
L1210 [3] = assay: Antileukemic activity against mouse L1210 cells allografted in female BDF1 mouse assessed as change in body weight at 50 mg/kg, ip administered daily for 9 days as Klucel suspension starting 24 hrs after tumor inoculation; type: functional; conditions: route intraperitoneal
Outline: (§2)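 Ascitic fluid carrying L1210 cells was inoculated ip. Compound was given ip as a Klucel (hydroxypropylcellulose) suspension in nine daily doses, starting 24 h after inoculation. Body-weight difference (treated minus control) was recorded on day 5. Survival was scored as %T/C of mean survival time.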

Mus musculus [4] = assay: Toxicity in male CDF1 mouse allografted with mouse L1210 cells assessed as animal survival at 200 mg/kg, ip administered daily for 9 days as Klucel suspension starting 24 hrs after tumor inoculation measured on fifth day; type: organism-based; design: dose 200 mg/kg, route intraperitoneal; conditions: in vivo; outline: as §1
L1210 [5] = assay: Antileukemic activity against mouse L1210 cells allografted in male CDF1 mouse assessed as change in body weight at 200 mg/kg, ip administered daily for 9 days as Klucel suspension starting 24 hrs after tumor inoculation; type: functional; conditions: route intraperitoneal; outline: as §2
P388 [6] = assay: Antitumor activity against mouse P388 cells allografted in male CDF1 mouse assessed as disease cures by measuring 30-days host survival at 50 mg/kg, ip administered daily for 9 days as Klucel suspension starting 24 hrs after tumor inoculation relative to control; type: functional; conditions: route intraperitoneal
Outline: (§3)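 P388 leukemia given as an ascitic fluid cell inoculum, ip, to mice of the strain and sex in each line. Nine daily ip doses were given in a Klucel (hydroxypropylcellulose) suspension, starting 24 h after inoculation. Read-out is median survival time as %T/C, with >125 taken as significant; a "cure" means 30-day survival.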

P388 [7] = assay: Antitumor activity against mouse P388 cells allografted in male CDF1 mouse assessed as change in body weight at 100 mg/kg, ip administered daily for 9 days as Klucel suspension starting 24 hrs after tumor inoculation; type: functional; conditions: route intraperitoneal
Outline: (§4)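 Ascitic fluid carrying P388 cells was inoculated ip. Compound was given ip in nine daily doses, starting 24 h after inoculation, in Klucel (hydroxypropylcellulose) suspension or in saline with Tween-80. Body-weight difference (treated minus control) was recorded on day 5. Survival was scored as %T/C of median survival time, and 30-day survival counted as cure.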

P388 [8] = assay: Antitumor activity against mouse P388 cells allografted in male CDF1 mouse assessed as disease cures by measuring 30-days host survival at 100 mg/kg, ip administered daily for 9 days as Klucel suspension starting 24 hrs after tumor inoculation relative to control; type: functional; conditions: route intraperitoneal; outline: as §3
P388 [9] = assay: Antitumor activity against mouse P388 cells allografted in male CDF1 mouse assessed as change in body weight at 50 mg/kg, ip administered daily for 9 days as Klucel suspension starting 24 hrs after tumor inoculation; type: functional; conditions: route intraperitoneal; outline: as §4
P388 [10] = assay: Antitumor activity against mouse P388 cells allografted in male CDF1 mouse assessed as change in body weight at 12.5 mg/kg, ip administered daily for 9 days as Klucel suspension starting 24 hrs after tumor inoculation; type: functional; conditions: route intraperitoneal; outline: as §4
P388 [11] = assay: Antitumor activity against mouse P388 cells allografted in male CDF1 mouse assessed as change in body weight at 25 mg/kg, ip administered daily for 9 days as Klucel suspension starting 24 hrs after tumor inoculation; type: functional; conditions: route intraperitoneal; outline: as §4
L1210 [12] = assay: Antileukemic activity against mouse L1210 cells allografted in female BDF1 mouse assessed as change in body weight at 25 mg/kg, ip administered daily for 9 days as Klucel suspension starting 24 hrs after tumor inoculation; type: functional; conditions: route intraperitoneal; outline: as §2
L1210 [13] = assay: Antileukemic activity against mouse L1210 cells allografted in female BDF1 mouse assessed as change in body weight at 12.5 mg/kg, ip administered daily for 9 days as Klucel suspension starting 24 hrs after tumor inoculation; type: functional; conditions: route intraperitoneal; outline: as §2
Mus musculus [14] = assay: Toxicity in male CDF1 mouse allografted with mouse L1210 cells assessed as animal survival at 100 mg/kg, ip administered daily for 9 days as Klucel suspension starting 24 hrs after tumor inoculation measured on fifth day; type: organism-based; design: dose 100 mg/kg, route intraperitoneal; conditions: in vivo; outline: as §1
L1210 [15] = assay: Antileukemic activity against mouse L1210 cells allografted in female BDF1 mouse assessed as host mean survival time at 25 mg/kg, ip administered daily for 9 days as Klucel suspension starting 24 hrs after tumor inoculation relative to control; type: functional; conditions: route intraperitoneal
Outline: (§5)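 L1210 leukemia given as an ascitic fluid cell inoculum, ip, to mice of the strain and sex in each line. Test material was given ip for nine daily doses starting 24 h after inoculation, in a Klucel (hydroxypropylcellulose) suspension. Read-out is mean survival time as %T/C versus controls, with >125 taken as significant.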

[16] = Cytotoxicity against human 9KB cells treated as ethanol solution; type: functional; conditions: read-out: ED50 (the source's name)
Outline: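 Compound applied as an ethanol solution; activity read out as ED50 under the general screening protocol.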

L1210 [17] = assay: Antileukemic activity against mouse L1210 cells allografted in male CDF1 mouse assessed as change in body weight at 100 mg/kg, ip administered daily for 9 days as Klucel suspension starting 24 hrs after tumor inoculation; type: functional; conditions: route intraperitoneal; outline: as §2
L1210 [18] = assay: Antileukemic activity against mouse L1210 cells allografted in female BDF1 mouse assessed as host mean survival time at 50 mg/kg, ip administered daily for 9 days as Klucel suspension starting 24 hrs after tumor inoculation relative to control; type: functional; conditions: route intraperitoneal; outline: as §5
Mus musculus [19] = assay: Toxicity in male CDF1 mouse allografted with mouse P388 cells assessed as animal survival at 50 mg/kg, ip administered daily for 9 days as Klucel suspension starting 24 hrs after tumor inoculation; type: organism-based; design: dose 50 mg/kg, route intraperitoneal; conditions: in vivo
Outline: (§6)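 P-388 leukemia ascitic fluid inoculated ip. Compound given ip as a suspension in Klucel (hydroxypropylcellulose), once daily for nine doses beginning 24 h post-inoculation. Acute toxicity assessed as toxicity-day survivors per group. Survival was followed up to 30 days, with 30-day survival counted as "cure". Follows NCI screening protocols.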

P388 [20] = assay: Antitumor activity against mouse P388 cells allografted in male CDF1 mouse assessed as disease cures by measuring 30-days host survival at 12.5 mg/kg, ip administered daily for 9 days as Klucel suspension starting 24 hrs after tumor inoculation relative to control; type: functional; conditions: route intraperitoneal; outline: as §3
Mus musculus [21] = assay: Toxicity in female BDF1 mouse allografted with mouse L1210 cells assessed as animal survival at 12.5 mg/kg, ip administered daily for 9 days as Klucel suspension starting 24 hrs after tumor inoculation measured on fifth day; type: organism-based; design: dose 12.5 mg/kg, route intraperitoneal; conditions: in vivo
Outline: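 Female BDF1 mice bearing ip ascitic L1210 inoculum got nine daily ip doses in a Klucel suspension, starting 24 h after tumor inoculation. Toxicity was scored as toxicity-day survivors out of the group, recorded on the fifth day. Animal weight difference (T − C) was also tabulated.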

L1210 [22] = assay: Antileukemic activity against mouse L1210 cells allografted in male CDF1 mouse assessed as host mean survival time at 100 mg/kg, ip administered daily for 9 days as Klucel suspension starting 24 hrs after tumor inoculation relative to control; type: functional; conditions: route intraperitoneal; outline: as §5
L1210 [23] = assay: Antileukemic activity against mouse L1210 cells allografted in male CDF1 mouse assessed as host mean survival time at 200 mg/kg, ip administered daily for 9 days as Klucel suspension starting 24 hrs after tumor inoculation relative to control; type: functional; conditions: route intraperitoneal; outline: as §5
Mus musculus [24] = assay: Toxicity in male CDF1 mouse allografted with mouse P388 cells assessed as animal survival at 25 mg/kg, ip administered daily for 9 days as Klucel suspension starting 24 hrs after tumor inoculation; type: organism-based; design: dose 25 mg/kg, route intraperitoneal; conditions: in vivo; outline: as §6
Mus musculus [25] = assay: Toxicity in male CDF1 mouse allografted with mouse P388 cells assessed as animal survival at 12.5 mg/kg, ip administered daily for 9 days as Klucel suspension starting 24 hrs after tumor inoculation; type: organism-based; design: dose 12.5 mg/kg, route intraperitoneal; conditions: in vivo; outline: as §6
P388 [26] = assay: Antitumor activity against mouse P388 cells allografted in male CDF1 mouse assessed as disease cures by measuring 30-days host survival at 25 mg/kg, ip administered daily for 9 days as Klucel suspension starting 24 hrs after tumor inoculation relative to control; type: functional; conditions: route intraperitoneal; outline: as §3
L1210 [27] = assay: Antileukemic activity against mouse L1210 cells allografted in female BDF1 mouse assessed as host mean survival time at 12.5 mg/kg, ip administered daily for 9 days as Klucel suspension starting 24 hrs after tumor inoculation relative to control; type: functional; conditions: route intraperitoneal; outline: as §5

Q: Which results are given for `CNC(=O)OCc1c(COC(=O)NC)c(-c2ccc(Cl)c(Cl)c2)n2c1CCC2`?
A: Activity (Mus musculus [1]): Non-toxic; Activity (Mus musculus [2]): Non-toxic; Activity (L1210 [3]): -3 g; Activity (Mus musculus [4]): Non-toxic; Activity (L1210 [5]): -4.8 g; T/C (P388 [6]): 155%; Activity (P388 [7]): -1.9 g; T/C (P388 [8]): 188%; Activity (P388 [9]): -2.5 g; Activity (P388 [10]): 1.6 g; Activity (P388 [11]): -0.4 g; Activity (L1210 [12]): -1.3 g; Activity (L1210 [13]): -1.5 g; Activity (Mus musculus [14]): Non-toxic; T/C (L1210 [15]): 109%; EC50 [16]: > 2.7 µg/mL; Activity (L1210 [17]): -4.3 g; T/C (L1210 [18]): 124%; Activity (Mus musculus [19]): Non-toxic; T/C (P388 [20]): 153%; Activity (Mus musculus [21]): Non-toxic; T/C (L1210 [22]): 74%; T/C (L1210 [23]): 63%; Activity (Mus musculus [24]): Non-toxic; Activity (Mus musculus [25]): Non-toxic; T/C (P388 [26]): 160%; T/C (L1210 [27]): 106%
